From ChEMBL document CHEMBL2321766, “Optimization of a Novel Series of TRPV4 Antagonists with In Vivo Activity in a Model of Pulmonary Edema” (ACS Med Chem Lett, 2013) come the findings set out here.

Activity calls are given as the source filed them. The calls are words filed in the database; no cut-off is given here.

Series [1] deals with T1, Transient receptor potential cation channel subfamily V member 4 (Homo sapiens, UniProt Q9HBA0). Briefly: Antagonist activity at human recombinant TRPV4 expressed in BacMam virus infected HEK MSRII cells assessed as inhibition of GSK634775-induced calcium […] treated 10 mins prior to TRPV4 agonist, GSK634775 by FLIPR assay.
T1 sequence (Q9HBA0 whole entry): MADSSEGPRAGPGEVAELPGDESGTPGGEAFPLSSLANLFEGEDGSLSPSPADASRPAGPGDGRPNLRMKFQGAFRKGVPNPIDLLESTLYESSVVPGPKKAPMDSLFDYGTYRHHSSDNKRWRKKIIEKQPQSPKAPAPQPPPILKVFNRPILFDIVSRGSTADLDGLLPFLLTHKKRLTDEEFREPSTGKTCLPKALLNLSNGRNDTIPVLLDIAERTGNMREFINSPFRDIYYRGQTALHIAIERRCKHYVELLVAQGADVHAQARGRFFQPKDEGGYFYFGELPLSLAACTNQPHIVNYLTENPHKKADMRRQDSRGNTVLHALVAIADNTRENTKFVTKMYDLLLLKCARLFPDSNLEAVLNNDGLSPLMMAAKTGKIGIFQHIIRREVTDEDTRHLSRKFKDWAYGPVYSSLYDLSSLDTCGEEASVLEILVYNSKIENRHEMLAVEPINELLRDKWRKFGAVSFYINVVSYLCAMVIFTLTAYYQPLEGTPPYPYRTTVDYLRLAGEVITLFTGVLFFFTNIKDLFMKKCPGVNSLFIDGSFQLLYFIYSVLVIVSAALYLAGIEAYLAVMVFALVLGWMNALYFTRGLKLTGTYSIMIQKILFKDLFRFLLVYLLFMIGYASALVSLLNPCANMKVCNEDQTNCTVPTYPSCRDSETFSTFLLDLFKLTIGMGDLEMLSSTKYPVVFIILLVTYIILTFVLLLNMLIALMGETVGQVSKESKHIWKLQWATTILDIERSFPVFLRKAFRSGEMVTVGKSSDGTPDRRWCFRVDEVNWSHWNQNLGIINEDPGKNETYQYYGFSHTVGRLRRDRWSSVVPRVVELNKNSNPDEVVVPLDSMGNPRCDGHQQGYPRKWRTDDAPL
Series [2] relates to Rattus norvegicus. Briefly: Decrease in lung/body weight ratio in GSK1016790A-induced Sprague-Dawley rat pulmonary edema model at 10 mg/kg, iv administered 30 mins prior to GSK-1016790A injection. The format is functional, organism-based. The arrangement: dose 10 mg/kg. In short, it runs like this: (§1)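 Rats given vehicle, 3 or 10 mg/kg iv 30 min before iv challenge with the TRPV4 agonist GSK1016790A at rising doses. Mean arterial pressure recorded during pretreatment and after agonist. Pulmonary edema scored as wet lung weight/body weight ratio, compared with vehicle-treated rats. Plasma drug levels measured at both doses.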

In series [3] the test system is Rattus norvegicus. Description: Decrease in lung/body weight ratio in GSK1016790A-induced Sprague-Dawley rat pulmonary edema model at 3 mg/kg, iv administered 30 mins prior to GSK-1016790A injection. Type of series: functional, organism-based. The arrangement: dose 3 mg/kg. In short, it runs like this: as §1
Series [4] in a line: (§2) Half life in Sprague-Dawley rat plasma at 2 mg/kg, po by HPLC-MS/MS analysis. To be noted: Sprague-Dawley, plasma. Also on record: dose 2 mg/kg, route oral. Type of series: ADME, organism-based.
The target in series [5] is Potassium voltage-gated channel subfamily A member 5 (Homo sapiens) (UniProt P22460). Briefly: Inhibition of human Kv1.5 expressed in CHO cells assessed as decrease in channel current at > 10 uM by patch clamp analysis. Type of series: cell-based. In general terms: Patch clamp records ionic current or voltage across a cell membrane.
Series [6] relates to Plasma. Description: Fraction unbound in rat plasma. The format is ADME, cell-free.
The target in series [7] is Voltage-dependent L-type calcium channel subunit alpha-1C (Homo sapiens, UniProt Q13936). Description: Inhibition of human Cav1.2 expressed in HEK293 cells assessed as decrease in calcium […] at >10 uM by FLIPR analysis. Type of series: cell-based.
Sequence of Voltage-dependent L-type calcium channel subunit alpha-1C (Q13936 whole entry): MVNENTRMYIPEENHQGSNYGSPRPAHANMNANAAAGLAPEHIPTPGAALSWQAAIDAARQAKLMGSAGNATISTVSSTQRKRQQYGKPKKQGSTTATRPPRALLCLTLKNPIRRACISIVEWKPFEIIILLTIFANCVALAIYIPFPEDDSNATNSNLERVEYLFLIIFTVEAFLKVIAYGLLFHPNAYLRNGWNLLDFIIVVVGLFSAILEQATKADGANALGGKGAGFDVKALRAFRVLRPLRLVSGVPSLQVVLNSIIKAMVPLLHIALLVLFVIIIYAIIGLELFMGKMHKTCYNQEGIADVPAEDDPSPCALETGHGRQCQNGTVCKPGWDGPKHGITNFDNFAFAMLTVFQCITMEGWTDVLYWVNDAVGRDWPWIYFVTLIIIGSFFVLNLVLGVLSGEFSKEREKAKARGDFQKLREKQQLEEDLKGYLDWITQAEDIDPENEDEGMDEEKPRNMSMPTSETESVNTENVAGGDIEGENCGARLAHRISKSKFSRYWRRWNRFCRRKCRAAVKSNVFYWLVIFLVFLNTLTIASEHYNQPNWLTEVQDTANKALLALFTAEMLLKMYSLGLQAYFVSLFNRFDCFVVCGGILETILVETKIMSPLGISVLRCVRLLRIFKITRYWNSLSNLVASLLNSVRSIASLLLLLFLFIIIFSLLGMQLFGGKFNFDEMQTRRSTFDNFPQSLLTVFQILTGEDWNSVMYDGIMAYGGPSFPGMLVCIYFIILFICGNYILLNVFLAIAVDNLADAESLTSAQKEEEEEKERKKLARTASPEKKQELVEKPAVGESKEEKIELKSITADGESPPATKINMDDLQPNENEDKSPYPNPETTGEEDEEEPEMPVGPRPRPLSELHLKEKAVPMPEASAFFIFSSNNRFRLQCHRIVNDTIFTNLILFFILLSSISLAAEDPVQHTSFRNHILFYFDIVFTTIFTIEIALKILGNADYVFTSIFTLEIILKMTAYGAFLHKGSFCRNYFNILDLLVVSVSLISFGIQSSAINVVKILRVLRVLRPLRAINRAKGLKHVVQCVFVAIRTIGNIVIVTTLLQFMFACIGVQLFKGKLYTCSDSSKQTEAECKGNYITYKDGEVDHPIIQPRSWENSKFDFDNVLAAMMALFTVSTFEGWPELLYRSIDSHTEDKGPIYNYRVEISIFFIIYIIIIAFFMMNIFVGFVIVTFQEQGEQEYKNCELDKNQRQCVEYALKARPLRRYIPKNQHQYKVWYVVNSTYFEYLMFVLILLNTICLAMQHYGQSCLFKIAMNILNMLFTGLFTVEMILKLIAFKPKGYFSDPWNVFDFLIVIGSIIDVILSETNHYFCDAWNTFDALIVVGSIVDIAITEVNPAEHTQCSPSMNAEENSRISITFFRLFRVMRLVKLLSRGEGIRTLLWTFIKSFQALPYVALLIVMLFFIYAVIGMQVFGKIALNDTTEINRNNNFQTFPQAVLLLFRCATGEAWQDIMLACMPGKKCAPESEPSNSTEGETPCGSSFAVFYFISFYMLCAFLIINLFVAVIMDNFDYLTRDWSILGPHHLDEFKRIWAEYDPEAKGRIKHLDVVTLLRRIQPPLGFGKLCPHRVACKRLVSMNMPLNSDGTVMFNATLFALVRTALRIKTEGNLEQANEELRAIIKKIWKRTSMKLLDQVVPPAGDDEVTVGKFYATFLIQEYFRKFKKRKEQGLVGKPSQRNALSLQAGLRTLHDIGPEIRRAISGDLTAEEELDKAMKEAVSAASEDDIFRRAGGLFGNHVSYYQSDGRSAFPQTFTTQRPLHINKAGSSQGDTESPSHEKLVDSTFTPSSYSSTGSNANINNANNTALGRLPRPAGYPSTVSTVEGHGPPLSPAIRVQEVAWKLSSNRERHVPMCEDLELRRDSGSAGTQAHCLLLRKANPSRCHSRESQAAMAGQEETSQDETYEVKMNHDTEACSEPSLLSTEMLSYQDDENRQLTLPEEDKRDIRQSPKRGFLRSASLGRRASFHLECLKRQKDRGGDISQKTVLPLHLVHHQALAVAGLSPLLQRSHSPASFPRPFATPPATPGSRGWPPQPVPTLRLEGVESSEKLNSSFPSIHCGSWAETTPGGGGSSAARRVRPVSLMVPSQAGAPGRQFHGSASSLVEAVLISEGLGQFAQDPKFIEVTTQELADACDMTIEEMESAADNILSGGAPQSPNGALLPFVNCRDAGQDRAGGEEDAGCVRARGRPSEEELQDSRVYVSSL
In series [8] the test system is Rattus norvegicus. Briefly: Reduction of GSK-1016790A-induced decrease in mean arterial pressure in iv dosed Sprague-Dawley rat administered 30 mins prior to GSK-1016790A injection. Type of series: functional, organism-based. To be noted: Artery. In outline:
as §1

The target in series [9] is Transient receptor potential cation channel subfamily V member 4 (Rattus norvegicus, UniProt Q9ERZ8). Briefly: Antagonist activity at rat TRPV4.
Series [10] can be described thus: Clearance in Sprague-Dawley rat plasma at 1 mg/kg, iv by HPLC-MS/MS analysis. The format is ADME, organism-based. The arrangement: dose 1 mg/kg, route intravenous.
Series [11] deals with Plasma. Briefly: Fraction unbound in human plasma. The format is ADME, cell-free.
In series [12] the target is Sodium channel protein type 5 subunit alpha (Homo sapiens, UniProt Q14524). Briefly: Inhibition of human Nav1.5 expressed in HEK293 cells at >10 uM. The format is cell-based.
Sequence of Sodium channel protein type 5 subunit alpha (Q14524 whole entry): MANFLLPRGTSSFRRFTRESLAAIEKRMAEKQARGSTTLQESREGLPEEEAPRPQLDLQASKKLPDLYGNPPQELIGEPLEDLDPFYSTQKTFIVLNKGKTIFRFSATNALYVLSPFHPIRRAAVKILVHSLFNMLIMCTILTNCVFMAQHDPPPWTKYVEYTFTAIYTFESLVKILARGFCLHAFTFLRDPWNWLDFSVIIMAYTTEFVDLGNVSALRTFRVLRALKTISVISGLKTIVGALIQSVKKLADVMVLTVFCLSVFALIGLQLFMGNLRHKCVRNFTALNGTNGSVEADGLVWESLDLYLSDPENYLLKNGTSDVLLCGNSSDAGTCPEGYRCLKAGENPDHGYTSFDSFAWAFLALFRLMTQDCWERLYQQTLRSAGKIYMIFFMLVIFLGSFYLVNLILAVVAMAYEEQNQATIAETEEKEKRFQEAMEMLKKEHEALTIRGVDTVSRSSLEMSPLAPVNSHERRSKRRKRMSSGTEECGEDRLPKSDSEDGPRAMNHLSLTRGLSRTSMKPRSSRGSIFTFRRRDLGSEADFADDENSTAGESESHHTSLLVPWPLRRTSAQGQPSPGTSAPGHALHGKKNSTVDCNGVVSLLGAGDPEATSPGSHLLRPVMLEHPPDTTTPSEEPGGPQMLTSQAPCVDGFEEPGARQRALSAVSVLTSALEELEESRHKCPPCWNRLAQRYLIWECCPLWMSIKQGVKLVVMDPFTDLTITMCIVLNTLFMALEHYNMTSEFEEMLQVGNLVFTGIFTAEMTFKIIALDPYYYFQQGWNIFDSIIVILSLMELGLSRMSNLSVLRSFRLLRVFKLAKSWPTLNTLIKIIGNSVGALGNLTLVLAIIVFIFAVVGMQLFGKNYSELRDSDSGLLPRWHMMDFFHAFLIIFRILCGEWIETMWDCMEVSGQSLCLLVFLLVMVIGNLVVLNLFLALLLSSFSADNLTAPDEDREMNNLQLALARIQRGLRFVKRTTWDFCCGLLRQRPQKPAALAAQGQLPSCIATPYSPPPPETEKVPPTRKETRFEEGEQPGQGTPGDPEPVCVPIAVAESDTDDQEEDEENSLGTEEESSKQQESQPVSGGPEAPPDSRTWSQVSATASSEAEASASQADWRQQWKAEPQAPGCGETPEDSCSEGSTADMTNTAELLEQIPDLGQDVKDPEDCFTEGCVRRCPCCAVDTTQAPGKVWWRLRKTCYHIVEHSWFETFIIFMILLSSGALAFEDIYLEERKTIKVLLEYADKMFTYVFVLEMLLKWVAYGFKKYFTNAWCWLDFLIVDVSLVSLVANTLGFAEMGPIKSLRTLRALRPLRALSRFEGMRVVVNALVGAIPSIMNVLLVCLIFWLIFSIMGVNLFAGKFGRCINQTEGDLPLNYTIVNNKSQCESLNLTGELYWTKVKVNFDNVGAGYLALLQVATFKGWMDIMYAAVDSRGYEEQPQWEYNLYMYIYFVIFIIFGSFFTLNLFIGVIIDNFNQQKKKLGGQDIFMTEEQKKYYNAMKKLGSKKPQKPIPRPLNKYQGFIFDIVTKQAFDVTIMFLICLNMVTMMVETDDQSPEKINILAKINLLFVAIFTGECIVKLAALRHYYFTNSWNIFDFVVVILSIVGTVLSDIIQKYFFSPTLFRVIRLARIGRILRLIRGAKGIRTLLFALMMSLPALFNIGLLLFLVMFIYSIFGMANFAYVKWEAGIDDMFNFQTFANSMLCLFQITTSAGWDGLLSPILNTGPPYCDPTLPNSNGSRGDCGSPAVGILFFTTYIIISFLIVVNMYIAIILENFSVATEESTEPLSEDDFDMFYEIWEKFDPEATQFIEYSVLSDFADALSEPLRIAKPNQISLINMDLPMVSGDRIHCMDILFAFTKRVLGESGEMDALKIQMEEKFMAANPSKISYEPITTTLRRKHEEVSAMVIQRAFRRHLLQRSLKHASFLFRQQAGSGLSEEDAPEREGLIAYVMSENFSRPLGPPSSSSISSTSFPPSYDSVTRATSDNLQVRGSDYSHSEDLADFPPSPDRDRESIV
The target in series [13] is T1, Transient receptor potential cation channel subfamily V member 4. Briefly: Agonist activity at human TRPV4.
In series [14] the test system is Rattus norvegicus. Description: Effect on mean arterial pressure in Sprague-Dawley rat at 3 to 10 mg/kg, iv. The format is ADME, organism-based, Artery. The arrangement: dose 3-10 mg/kg, route intravenous. To be noted: in vivo. In outline:
as §1

Series [15] can be described thus: Oral bioavailability in Sprague-Dawley rat at 2 mg/kg by HPLC-MS/MS analysis. The format is ADME, organism-based. To be noted: in vivo.
Series [16] addresses Transient receptor potential cation channel subfamily V member 4 (Rattus norvegicus) (UniProt Q9ERZ8). Description: Agonist activity at rat TRPV4.
The subject of series [17] is Plasma. Described as §2. The format is ADME, organism-based. The arrangement: dose 2 mg/kg, route oral. To be noted: in vivo, BLD = below limit of detection.
The subject of series [18] is Plasma. Description: Stability of the compound in Sprague-Dawley rat plasma at 1 mg/kg, iv by HPLC-MS/MS analysis. Type of series: ADME, organism-based. Also on record: dose 1 mg/kg, route intravenous. The following applies: in vivo.

On to `CC(C)Nc1nc2c(C(=O)N(C)C)c(Cl)c(Cl)cc2n1CC1CCN(c2ccccc2)CC1`, for which the half-inhibitory concentration (IC50) – broadly, the concentration at which inhibition is half-maximal – in [1] is 5010 nM.

On to `CC(C)Nc1nc2c(C(=O)N(C)C)c(Cl)c(Cl)cc2n1C1CCN(c2ccc(C(C)(C)C#N)cc2)CC1`, for which the outcome with Rattus norvegicus [2] was Active. In addition, the result (in the series with Rattus norvegicus [3]; in series [13]; in series [16]) was inactive. In addition, in [4], the half-life (usually how long it takes for the measured level to halve) was 1.6 h. Moreover, the inhibition entry in [5] is “inactive”. The “Cp(f)” value with Plasma [6] worked out at 3.3%; in the series with Plasma [11] it was 4.4%. Also, the “inhibition (INH)” value in series [7] and in series [12] was “Not Active” each time. The Activity entry in the series with Rattus norvegicus [8] was “Dose-dependent effect”; with Rattus norvegicus [14], “Non-toxic”. Moreover, the IC50 amounted to 32 nM in series [9] and 31.6 nM in series [1]. Besides, the clearance (commonly the rate of elimination divided by the concentration) in series [10] came out at 13 mL/min/kg. Further, the bioavailability (commonly the share of a dose that reaches the circulation, judged against a reference dose that is usually intravenous) in series [15] is 31%.

`CC(C)Nc1nc2c(C(=O)N(C)C)c(Cl)c(Cl)cc2n1C1CCN(c2ccc(C(C)(C)C)cc2)CC1` had a half-life in [4] of 3.7 h. For the same compound, the clearance in series [10] stood at 34 mL/min/kg. In series [1], the IC50 came out at 50.1 nM. This compound came in with a bioavailability in series [15] of 39%.

As for `Cc1cccc(N2CCC(n3c(NC(C)C)nc4c(C(=O)N(C)C)c(Cl)c(Cl)cc43)CC2)c1`, in [4], the half-life is 3.2 h. In series [10], this compound returned a clearance of 12 mL/min/kg. Also, the concentration for half-maximal inhibition (IC50) in [1] stood at 126 nM. Moreover, the bioavailability in series [15] came out at 76%.

Turning to `CC(C)Nc1nc2c(C(=O)N(C)C)c(Cl)c(Cl)cc2n1C1CCN(C(=O)Nc2ccccc2)CC1`, the IC50 in [1] turned out to be 2510 nM.

In series [4], `CC(C)Nc1nc2c(C(=O)N(C)C)c(Cl)c(Cl)cc2n1C1CCN(c2ccc(C3CCCCC3)cc2)CC1` gave a half-life of 2.8 h. Moreover, the clearance in series [10] amounted to 9.3 mL/min/kg. For the same compound, in series [1], the 50% inhibitory concentration (IC50) was 31.6 nM. In addition, the bioavailability in [15] was 7%.

Turning to `COC(=O)C(C)(C)c1ccc(N2CCC(n3c(NC(C)C)nc4c(C(=O)N(C)C)c(Cl)c(Cl)cc43)CC2)cc1`, the t1/2 entry in the series with Plasma [17] was “BLD”. Also, the Stability entry with Plasma [18] is given as “Unstable”. The IC50 in series [1] is 15.8 nM.

For the compound `CC(C)Nc1nc2c(C(=O)N(C)C)c(Cl)c(Cl)cc2n1C1CCN(Cc2ccccc2)CC1`, in series [1], the half-inhibitory concentration (IC50) is 1000 nM.

Regarding `CC(C)Nc1nc2c(C(=O)N(C)C)c(Cl)c(Cl)cc2n1C1CCN(c2ccc(OC(C)C)cc2)CC1`, in series [4], the half-life is 2.1 h. Further, the clearance in series [10] amounted to 46 mL/min/kg. The IC50 in series [1] was found to be 12.6 nM. In series [15], this compound gave a bioavailability of 36%.

Compound `Cc1ccc(N2CCC(n3c(NC(C)C)nc4c(C(=O)N(C)C)c(Cl)c(Cl)cc43)CC2)cc1` gave a half-life in series [4] of 1.6 h. For the same compound, in [10], the clearance amounted to 18 mL/min/kg. Moreover, the 50% inhibitory concentration (IC50) in [1] stood at 126 nM. The compound also showed a bioavailability in series [15] of 38%.

In the case of `CC(C)Nc1nc2c(C(=O)N(C)C)c(Cl)c(Cl)cc2n1-c1ccc(N2CCCCC2)cc1`, the IC50 in series [1] is 631 nM.

On to `CC(C)Nc1nc2c(C(=O)N(C)C)c(Cl)c(Cl)cc2n1C1CCN(c2ccc(C3(C#N)CCOCC3)cc2)CC1`, for which, in series [4], the half-life is 2.1 h. In [10], this compound gave a clearance of 25 mL/min/kg. In addition, the IC50 in [1] turned out to be 3.2 nM. This compound gave a bioavailability in [15] of 22%.

Consider `CC(C)Nc1nc2c(C(=O)N(C)C)c(Cl)c(Cl)cc2n1C1CCN(S(=O)(=O)c2ccc(Cl)cc2)CC1`, for which the IC50 in series [1] was determined as 3980 nM.

Regarding `CC(C)Nc1nc2c(C(=O)N(C)C)c(Cl)c(Cl)cc2n1C1CCN(c2ccc(C(C)(C)C(=O)O)cc2)CC1`, the half-maximal inhibitory concentration (IC50) in series [1] is > 10000 nM.

For `CC(C)Nc1nc2c(C(=O)N(C)C)c(Cl)c(Cl)cc2n1C1CCN(c2ccccc2)CC1`, in [1], the IC50 turned out to be 200 nM.

With `CC(C)Nc1nc2c(C(=O)N(C)C)c(Cl)c(Cl)cc2n1C1CCN(C(=O)c2ccc(C(C)(C)C)cc2)CC1`, in series [1], the half-inhibitory concentration (IC50) came out at 1260 nM.
